How the values were obtained:
[1] = Displacement of [3H]DTG from sigma2 receptor in rat liver membrane homogenates; format: cell membranes
In short: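 Run on rat liver membrane homogenate (~300 μg protein) with ~5 nM [3H]DTG plus 1 μM (+)-pentazocine to mask σ1 sites. 10 μM haloperidol defined nonspecific binding. IC50 came from nonlinear regression.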

[2] = biological target: Sigma non-opioid intracellular receptor 1 (Cavia porcellus, UniProt Q60492); assay: Displacement of (+)-[3H]pentazocine from sigma1 receptor in guinea pig brain membrane homogenates; format: cell membranes
Sigma non-opioid intracellular receptor 1, sequence (Q60492 whole entry): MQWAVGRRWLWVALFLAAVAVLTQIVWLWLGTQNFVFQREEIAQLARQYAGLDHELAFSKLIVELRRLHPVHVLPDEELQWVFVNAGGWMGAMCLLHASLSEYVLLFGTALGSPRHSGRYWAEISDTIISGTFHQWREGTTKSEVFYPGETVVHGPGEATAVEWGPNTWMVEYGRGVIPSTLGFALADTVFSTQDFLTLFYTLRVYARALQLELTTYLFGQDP
In short: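 Run on guinea pig brain membrane homogenate (~300 μg protein) with 5 nM (+)-[3H]pentazocine. 10 μM haloperidol defined nonspecific binding. IC50 came from nonlinear regression with a one-site fit.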

[3] = biological target: T1, Vesicular acetylcholine transporter (Homo sapiens, UniProt Q16572); assay: Displacement of [3H]-vesamicol from human VAChT after 24 hrs by liquid scintillation spectrometry analysis
T1 sequence (Q16572 whole entry): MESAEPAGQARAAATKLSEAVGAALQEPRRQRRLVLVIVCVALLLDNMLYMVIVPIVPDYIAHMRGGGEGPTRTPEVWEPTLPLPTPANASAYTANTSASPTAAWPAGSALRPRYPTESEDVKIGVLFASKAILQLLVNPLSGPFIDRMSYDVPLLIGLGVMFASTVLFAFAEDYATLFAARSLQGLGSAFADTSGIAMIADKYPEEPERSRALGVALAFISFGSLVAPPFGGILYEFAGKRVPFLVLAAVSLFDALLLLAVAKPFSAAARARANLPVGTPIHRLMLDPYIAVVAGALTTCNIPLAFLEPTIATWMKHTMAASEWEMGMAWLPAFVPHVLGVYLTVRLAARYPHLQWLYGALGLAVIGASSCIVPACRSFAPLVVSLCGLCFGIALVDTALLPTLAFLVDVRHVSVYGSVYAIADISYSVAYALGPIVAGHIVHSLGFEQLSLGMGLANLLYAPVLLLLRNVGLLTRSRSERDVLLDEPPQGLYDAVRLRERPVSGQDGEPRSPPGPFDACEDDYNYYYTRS

O=C(c1ccc(F)cc1)C1CCN([C@@H]2Cc3c(O)cccc3C[C@H]2O)CC1
Ki [1]: 1850 nM | Ki [2]: 8640 nM | Ki [3]: 4.64 nM

O=C(c1ccc(OCCF)cc1)C1CCN([C@@H]2Cc3ccccc3C[C@H]2O)CC1
Ki [1]: 1880 nM | Ki [2]: 13.2 nM | Ki [3]: 1.74 nM

O=C(c1ccc(F)cc1)C1CCN(C2Cc3c(cccc3OCCF)CC2O)CC1 (single isomer, unassigned; (-))
Ki [1]: > 10000 nM

O=C(c1ccc(F)cc1)C1CCN([C@@H]2Cc3cccc(O)c3C[C@H]2O)CC1
Ki [1]: 2600 nM | Ki [2]: 28.7 nM | Ki [3]: 56.2 nM

O[C@@H]1CCCC[C@H]1N1CCC(c2ccccc2)CC1 [VESAMICOL]
Ki [1]: 346 nM

O=C(c1ccc(OCCOCCOCCF)cc1)C1CCN([C@@H]2Cc3ccccc3C[C@H]2O)CC1
Ki [1]: > 10000 nM | Ki [2]: > 10000 nM | Ki [3]: 1.23 nM

O=C(c1ccc(OCCOCCF)cc1)C1CCN([C@@H]2Cc3ccccc3C[C@H]2O)CC1
Ki [1]: 8200 nM | Ki [2]: 1580 nM | Ki [3]: 0.87 nM

O=C(c1ccc(F)cc1)C1CCN([C@@H]2Cc3c(cccc3OCCF)C[C@H]2O)CC1 (racemic)
Ki [1]: > 10000 nM | Ki [2]: 821 nM

O=C(c1ccc(F)cc1)c1cccc2c1C[C@@H](N1CCC(c3ccccc3)CC1)[C@H](O)C2
Ki [1]: 251 nM

O=C(c1ccc(F)cc1)C1CCN(C2Cc3c(cccc3OCCF)CC2O)CC1 (single isomer, unassigned; (+))
Ki [1]: 7800 nM

O=C(c1ccc(F)cc1)C1CCN([C@@H]2Cc3cccc(OCCF)c3C[C@H]2O)CC1 (racemic)
Ki [1]: 7140 nM | Ki [2]: > 10000 nM

Reference: ChEMBL document CHEMBL3596119, “Synthesis and biological characterization of a promising F-18 PET tracer for vesicular acetylcholine transporter” (Bioorg Med Chem, 2015)
